Experimental data reported in paper PMC12554292 (Drug Design, Development and Therapy, 2025).
Where two headings read alike, the source gives them in different places. One block for each molecule: values may come before it.

Key:
Huh-7 cells [1] = test: CCK-8 cell viability and IC50 measurement, Huh-7; type: cell-based, human; settings: read-out: IC50 Huh-7
Procedure, shortened: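 Huh-7 cells (ATCC) in DMEM or RPMI 1640 with 10% FBS, 37°C, 5% CO2; seeded 3 × 10^3 cells/well and left to adhere overnight. […] CCK-8 added for 1 h, A450 read. Viability as % of control; IC50 from inhibition by nonlinear regression. n > 5; mean ± SE.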

Huh-7 cells [2] = test: Autophagy staining assay; type: cell-based, human; settings: 5, 10, 20 μM, 24 h, MDC probe
Procedure, shortened: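 Huh-7 cells were seeded at 3 × 10^3 cells/well and exposed to 0, 5, 10 or 20 μM test compound for 24 h. Medium was removed, and cells were stained with monodansylcadaverine for 1 h in the dark at 37°C, then imaged by confocal microscopy. Replicates: 5–6 per group.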

Huh-7 cells [3] = test: DNA damage staining; type: cell-based, human; settings: 5, 10, 20 μM, 24h
Procedure, shortened: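 Huh-7 cells seeded at 3 × 10^3 cells/well and exposed to test compound at 0, 5, 10 or 20 μM for 24 h. Stained with a DNA damage detection kit (nuclei blue, DNA-damaged cells green), then imaged by fluorescence microscopy. 5–6 replicates per group.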

Huh-7 cells [4] = test: Live and dead cell staining; type: cell-based, human; settings: 5, 10, 20 μM, 24h
Procedure, shortened: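 Huh-7 cells seeded at 3 × 10^3 cells/well and incubated overnight. Treated with test compound at 0, 5, 10 or 20 μM for 24 h, then stained with Calcein-AM and PI for 1 h in the dark and imaged by fluorescence confocal microscopy. 5–6 replicates per group.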

Huh-7 cells [5] = test: RT-PCR gene expression analysis; type: cell-based, human; settings: 10 μM, 72 h
Procedure, shortened: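 Huh-7 cells in 12-well plates were treated with 10 μM test compound for 72 h. Total RNA was extracted with TRIzol, and gene expression was measured by SYBR Green real-time PCR using specific primer pairs.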

Huh-7 cells [6] = test: Western blot protein expression analysis; type: cell-based, human; settings: 10 μM, 72 h
Procedure, shortened: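 Huh-7 cells in 12-well plates were treated with 10 μM test compound for 72 h. Whole-cell protein was extracted in RIPA buffer with protease/phosphatase inhibitors and immunoblotted for γH2AX, caspase-3, caspase-9, PARP, cyclin D, cyclin E, LC3 and β-actin. Six replicates per group; mean ± SEM, two-tailed t-test.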

Huh-7 cells [7] = test: Apoptosis assay; type: cell-based, human; settings: 5, 10, 20 μM, 72h
ABHD6 = settings: cited from earlier work
[8] = target: MET receptor tyrosine kinase (RTK); settings: read-out: IC50 MET receptor tyrosine kinase; cited from earlier work
Female KM mice = test: Acute oral toxicity test; type: in vivo; settings: 500 mg/kg, intragastric administration
Procedure, shortened: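 Female Kunming mice (SPF, 8 weeks), acclimated 7 days with free water on a 12 h light/dark cycle; 6 per group. Test compound at 500 mg/kg given intragastrically in 5% DMSO + 40% PEG300 + 1% Tween 80 + 54% saline; controls received an equal volume of vehicle. Body weight and appearance were followed for 14 days. Heart, liver, spleen, lungs and kidneys were then weighed for organ coefficients and examined by H&E histology.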

IC50 (Huh-7 cells [1]; Homo sapiens, Huh-7, 72 h): > 50 µM
Structure (SMILES): O=C(NCc1cn(Cc2ccc(Br)cc2)nn1)Nc1ccccc1Br [Compound 7e, 1-((1-(4-Bromobenzyl)-1H-1,2,3-Triazol-4-Yl)methyl)-3-(2-Bromophenyl)urea]

IC50 (Huh-7 cells [1]; Homo sapiens, Huh-7, 72 h): > 50 µM
Structure (SMILES): O=C(Nc1ccc(Cl)cc1)Nc1ccc(-c2cn(Cc3ccc(Br)cc3)nn2)cc1 [Compound 5c, 1-(4-(1-(4-Bromobenzyl)-1H-1,2,3-Triazol-4-Yl)phenyl)-3-(4-Chlorophenyl)urea]

IC50 (Huh-7 cells [1]; Homo sapiens, Huh-7, 72 h): > 50 µM
Structure (SMILES): O=C(NCc1cn(Cc2cccc(Cl)c2)nn1)Nc1ccc(Cl)cc1 [Compound 7b, 1-((1-(3-Chlorobenzyl)-1H-1,2,3-Triazol-4-Yl)methyl)-3-(4-Chlorophenyl)urea]

IC50 (Huh-7 cells [1]; Homo sapiens, Huh-7, 72 h): > 50 µM
Structure (SMILES): O=C(Nc1ccc(-c2cn(Cc3ccc(Cl)cc3)nn2)cc1)Nc1ccccc1Br [Compound 5d, 1-(2-Bromophenyl)-3-(4-(1-(4-Chlorobenzyl)-1H-1,2,3-Triazol-4-Yl)phenyl)urea]

IC50 (Huh-7 cells [1]; Homo sapiens, Huh-7, 72 h): > 50 µM
Structure (SMILES): O=C(Nc1ccc(Cl)cc1)Nc1ccc(-c2cn(Cc3ccc(Cl)cc3)nn2)cc1 [Compound 5a, 1-(4-(1-(4-Chlorobenzyl)-1H-1,2,3-Triazol-4-Yl)phenyl)-3-(4-Chlorophenyl)urea]

IC50 (Huh-7 cells [1]; Homo sapiens, Huh-7, 72 h): 12.2 ± 1.31 µM
Structure (SMILES): O=C(Nc1cccc(-c2cn(Cc3ccc(Br)cc3)nn2)c1)Nc1ccccc1Br [Compound 3e, 1-(3-(1-(4-Bromobenzyl)-1H-1,2,3-Triazol-4-Yl)phenyl)-3-(2-Bromophenyl)urea]
autophagosome in tumor cells (Huh-7 cells [2]): increased dramatically
DNA damage (Huh-7 cells [3]): significantly stimulated DNA damage in a concentration-dependent manner
Dead and living cells staining (Huh-7 cells [4]): dead cells were increased significantly in a dose-dependent manner
DNA damaged genes and autophagy genes (mRNA) (Huh-7 cells [5]): not changed
expression of Bcl2 (mRNA) (Huh-7 cells [5]): increased largely
expression of Gpx4 and TNFa (mRNA) (Huh-7 cells [5]): also increased
H2AX protein expression (Huh-7 cells [6]): significantly increased
apoptotic cells (Huh-7 cells [7]): dose-dependent increases in apoptotic cells

IC50 (Huh-7 cells [1]; 72-hour exposure, CCK-8): 39 ± 0.56 µM
Structure (SMILES): O=c1[nH]cc(F)c(=O)[nH]1 [Compound 5-FU, reference compound]

Structure (SMILES): O=C(c1cccc(-c2ccc(-c3cn(C(=O)N4CCCCC4c4ccccc4)nn3)cc2)c1)N1CCCCC1 (stereo not drawn) [KT185]
in vivo selectivity (ABHD6): exceptional in vivo selectivity

IC50 (Huh-7 cells [1]; Homo sapiens, Huh-7, 72 h): > 50 µM
Structure (SMILES): O=C(NCc1cn(Cc2ccc(Cl)cc2)nn1)Nc1ccc(Cl)cc1 [Compound 7a, 1-((1-(4-Chlorobenzyl)-1H-1,2,3-Triazol-4-Yl)methyl)-3-(4-Chlorophenyl)urea]

Structure (SMILES): O=C(NCCN1CCOCC1)Nc1nc2ccc(Sc3nnc4ccc(-c5ccc(F)cc5)nn34)cc2s1 [II]
IC50 [8]: 4.2 nM

Structure (SMILES): O=C(Nc1ccc(Cl)cc1)Nc1cccc(-c2cn(Cc3ccc(Br)cc3)nn2)c1 [Compound 3c, 1-(3-(1-(4-Bromobenzyl)-1H-1,2,3-Triazol-4-Yl)phenyl)-3-(4-Chlorophenyl)urea]
IC50 (Huh-7 cells [1]; Homo sapiens, Huh-7, 72 h): 10.2 ± 1.32 µM
autophagosome in tumor cells (Huh-7 cells [2]): increased dramatically
DNA damage (Huh-7 cells [3]): significantly stimulated DNA damage in a concentration-dependent manner
Dead and living cells staining (Huh-7 cells [4]): dead cells were increased significantly in a dose-dependent manner
expression of Keap1 (mRNA) (Huh-7 cells [5]): upregulated
expression of oxidative stress genes Nrf2, Gpx4, TNFa (mRNA) (Huh-7 cells [5]): no significant changes
expressions of p53, p21, H2AX, Bcl2, caspase6, caspase7, ATG5 and ATG7 (mRNA) (Huh-7 cells [5]): did not influence
mortality (Female KM mice; 14-day observation, female KM mice): no mortality
body weight vs vehicle control group (Female KM mice; 14 days, all time points): no statistically significant differences
organ coefficient and histopathological assessments of major organs (Female KM mice; cardiac, hepatic, splenic, pulmonary, renal tissues): no detectable toxicological alterations
apoptotic cells (Huh-7 cells [7]): dose-dependent increases in apoptotic cells

IC50 (Huh-7 cells [1]; Homo sapiens, Huh-7, 72 h): > 50 µM
Structure (SMILES): O=C(NCc1cn(Cc2ccc(Cl)cc2)nn1)Nc1ccccc1Br [Compound 7d, 1-(2-Bromophenyl)-3-((1-(4-Chlorobenzyl)-1H-1,2,3-Triazol-4-Yl)methyl)urea]

IC50 (Huh-7 cells [1]; Homo sapiens, Huh-7, 72 h): > 50 µM
Structure (SMILES): O=C(Nc1ccc(-c2cn(Cc3ccc(Br)cc3)nn2)cc1)Nc1ccccc1Br [Compound 5e, 1-(4-(1-(4-Bromobenzyl)-1H-1,2,3-Triazol-4-Yl)phenyl)-3-(2-Bromophenyl)urea]

IC50 (Huh-7 cells [1]; Homo sapiens, Huh-7, 72 h): > 50 µM
Structure (SMILES): O=C(Nc1ccc(Cl)cc1)Nc1ccc(-c2cn(Cc3cccc(Cl)c3)nn2)cc1 [Compound 5b, 1-(4-(1-(3-Chlorobenzyl)-1H-1,2,3-Triazol-4-Yl)phenyl)-3-(4-Chlorophenyl)urea]

IC50 (Huh-7 cells [1]; Homo sapiens, Huh-7, 72 h): > 50 µM
Structure (SMILES): O=C(NCc1cn(Cc2ccc(Br)cc2)nn1)Nc1ccc(Cl)cc1 [Compound 7c, 1-((1-(4-Bromobenzyl)-1H-1,2,3-Triazol-4-Yl)methyl)-3-(4-Chlorophenyl)urea]
